The text below walks through data of ChEMBL document CHEMBL1914334, “Discovery and characterization of potent and selective 4-oxo-4-(5-(5-phenyl-1,2,4-oxadiazol-3-yl)indolin-1-yl)butanoic acids as S1P₁ agonists” (Bioorg Med Chem Lett, 2011).

Sequence of Sphingosine 1-phosphate receptor 1 (P21453 whole entry): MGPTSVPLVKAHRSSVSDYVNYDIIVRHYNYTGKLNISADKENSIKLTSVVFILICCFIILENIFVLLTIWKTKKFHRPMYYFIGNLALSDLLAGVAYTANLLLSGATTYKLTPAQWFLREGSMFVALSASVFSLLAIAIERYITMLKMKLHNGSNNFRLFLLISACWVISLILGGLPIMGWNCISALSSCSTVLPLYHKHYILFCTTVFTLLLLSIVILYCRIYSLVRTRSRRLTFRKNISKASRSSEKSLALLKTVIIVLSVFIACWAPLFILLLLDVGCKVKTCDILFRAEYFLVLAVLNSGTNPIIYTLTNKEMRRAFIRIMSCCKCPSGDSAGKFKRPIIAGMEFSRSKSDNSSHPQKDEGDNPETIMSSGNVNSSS

The target of the assay is Sphingosine 1-phosphate receptor 1 (Homo sapiens, UniProt P21453). The experiment in a line: Agonist activity at human S1P1 receptor expressed in HEK293 cells assessed as inhibition of forskolin-stimulated cAMP production after 1 hr by HTRF assay. The format is functional, cell-based. The essentials:
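Human S1P₁ cAMP HTRF read-out; each EC₅₀ is the mean of three or more replicates.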
A word on the EC50: it is the concentration giving half of the maximal effect. Take `FC(F)(F)c1cc(-c2nc(-c3ccc4[nH]ccc4c3)no2)cc(C(F)(F)F)c1`: the EC50 came out at 75 nM.

Turning to `O=C(O)CCC(=O)N1CCc2cc(-c3noc(-c4ccc(OC(F)(F)F)cc4)n3)ccc21`, the EC50 came to 68 nM. As for `COc1ccc(-c2nc(-c3ccc4c(c3)CCN4C(=O)CCC(=O)O)no2)cc1C#N`, the figure is 6.3 nM. As for `O=C(O)COc1ccc2c(c1)CCN(c1noc(-c3cc(C(F)(F)F)cc(C(F)(F)F)c3)n1)C2`, the figure is 54 nM; as for `COc1cc(-c2nc(-c3ccc4c(c3)CCN4C(=O)CCC(=O)O)no2)ccc1OC(F)F`, 1.5 nM. In the case of `CCc1ccc(-c2nc(-c3ccc4c(c3)CCN4C(=O)CCC(=O)O)no2)cc1C(F)(F)F` it was 2.7 nM; in that of `O=C(O)CCC(=O)N1CCc2cc(-c3noc(-c4ccc(C5CCCC5)c(Cl)c4)n3)ccc21`, 0.82 nM; in that of `FC(F)(F)c1cc(-c2nc(-c3ccc4[nH]cnc4c3)no2)cc(C(F)(F)F)c1`, 4.3 nM. For the compound `O=C(O)CCC(=O)N1CCc2cc(-c3noc(-c4ccc(-c5cccs5)c(C(F)(F)F)c4)n3)ccc21`, the EC50 worked out at 1.3 nM. Consider `COc1ccc(-c2nc(-c3ccc4c(c3)CCN4C(=O)CCC(=O)O)no2)cc1C`, for which the half-maximal effective concentration (EC50) turned out to be 18 nM. As for `CCOC(=O)CCn1ncc2cc(-c3noc(-c4cc(C(F)(F)F)cc(C(F)(F)F)c4)n3)ccc21`, the figure is over 100 nM; as for `O=C(O)CCCn1ncc2c1CCN(c1noc(-c3cc(C(F)(F)F)cc(C(F)(F)F)c3)n1)C2`, 369 nM. In the case of `O=C(O)CCn1ncc2cc(-c3noc(-c4cc(C(F)(F)F)cc(C(F)(F)F)c4)n3)ccc21` it was 9.8 nM; in that of `CCc1ccc(-c2nc(-c3ccc4c(c3)CCN4C(=O)CCC(=O)O)no2)cc1S(C)(=O)=O`, 38 nM.

As for `COc1cc(C#N)cc(-c2nc(-c3ccc4c(c3)CCN4C(=O)CCC(=O)O)no2)c1`, the EC50 was 10.3 nM.

For `N#Cc1cc(-c2nc(-c3ccc4c(c3)CCN4C(=O)CCC(=O)O)no2)ccc1OC1CCCC1`, the EC50 amounted to 18 nM.

As to `FC(F)(F)c1cc(-c2nc(-c3ccc4c(c3)CCN4)no2)cc(C(F)(F)F)c1`, the EC50 is 37 nM. In the case of `O=C(O)CCC(=O)N1CCc2cc(-c3noc(-c4ccc(Cl)c(OC(F)(F)F)c4)n3)ccc21` it was 5.3 nM. As to `O=C(O)CCC(=O)n1ccc2cc(-c3noc(-c4cc(C(F)(F)F)cc(C(F)(F)F)c4)n3)ccc21`, the EC50 stood at 41 nM.

`COc1ccc(-c2nc(-c3ccc4c(c3)CCN4C(=O)CCC(=O)O)no2)cc1OC(F)(F)F`: the EC50 turned out to be 1 nM.

With `COc1ccc2c(c1)CCN(c1noc(-c3cc(C(F)(F)F)cc(C(F)(F)F)c3)n1)C2`, the EC50 is 1 nM. In the case of `O=C(O)CCCCn1cc2cc(-c3noc(-c4cc(C(F)(F)F)cc(C(F)(F)F)c4)n3)ccc2n1` it was 4.2 nM; in that of `O=C(O)CCCn1ncc2cc(-c3noc(-c4cc(C(F)(F)F)cc(C(F)(F)F)c4)n3)ccc21`, 4.9 nM; in that of `COc1ccc(-c2nc(-c3ccc4c(c3)CCN4C(=O)CCC(=O)O)no2)cc1C(F)(F)F`, 11 nM. As for `COc1ccc(-c2nc(-c3ccc4c(c3)CCN4C(=O)CCC(=O)O)no2)cc1Cl`, the EC50 stood at 11 nM. In the case of `FC(F)(F)c1cc(-c2nc(N3CCc4[nH]ncc4C3)no2)cc(C(F)(F)F)c1` it was 24 nM. In the case of `CC(C)Oc1ccc(-c2nc(-c3ccc4c(c3)CCN4C(=O)CCC(=O)O)no2)cc1Br` it was 4 nM; in that of `O=C(O)CCN1CCc2cc(-c3noc(-c4cc(C(F)(F)F)cc(C(F)(F)F)c4)n3)ccc21`, 6.1 nM; in that of `O=C(O)CC(=O)N1CCc2cc(-c3noc(-c4cc(C(F)(F)F)cc(C(F)(F)F)c4)n3)ccc21`, 102 nM. As for `O=C(O)CCCC(=O)N1CCc2cc(-c3noc(-c4cc(C(F)(F)F)cc(C(F)(F)F)c4)n3)ccc21`, the figure is 6.6 nM; as for `COC(=O)CCCCn1cc2cc(-c3noc(-c4cc(C(F)(F)F)cc(C(F)(F)F)c4)n3)ccc2n1`, 297 nM. For the compound `CC[C@H](C)Oc1ccc(-c2nc(-c3ccc4c(c3)CCN4C(=O)CCC(=O)O)no2)cc1Cl`, the EC50 amounted to 45 nM.
